Test results taken from ChEMBL document CHEMBL1154117, “Synthesis and evaluation of a novel series of quinoline derivatives with immunosuppressive activity” (Bioorg Med Chem, 2009).

Columns and labels:
[1] = Cytotoxicity against BALB/c mouse splenocytes at 100 uM after 48 hrs by MTT assay; type: cell-based, Splenocyte; details: read-out: INH
In short: (§1)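 BALB/c spleen single-cell suspension, erythrocytes depleted with Tris-buffered NH4Cl (0.155 M NH4Cl, 16.5 mM Tris, pH 7.2). Cells cultured in RPMI-1640 with 10% FBS and compound diluted from DMSO stock (0.1% DMSO in control). Medium-alone cells served as control. MTT (5 mg/mL) added 4 h before end of culture, then SDS/DMF lysis buffer (pH 7.2) for 6 h. Absorbance read at 570 nm and growth inhibition % calculated.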

[2] = Cytotoxicity against BALB/c mouse splenocytes at 30 uM after 48 hrs by MTT assay; type: cell-based, Splenocyte; details: read-out: INH; in short: as §1
[3] = Cytotoxicity against BALB/c mouse splenocytes at 10 uM after 48 hrs by MTT assay; type: cell-based, Splenocyte; details: read-out: INH; in short: as §1
[4] = Immunosuppressive activity in BALB/c mouse splenocytes assessed as inhibition of concanavalin A-induced cell proliferation at 100 uM after 48 hrs by MTT assay; type: functional; details: Splenocyte
In short: (§2)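 Spleen cells (5 × 10⁵) from male BALB/c mice aged 6–8 weeks, erythrocytes lysed, stimulated with ConA 5 μg/mL in RPMI-1640/10% FBS. Compounds diluted from DMSO stock. ConA-stimulated cells used as control. Proliferation read by MTT added 4 h before end of culture, SDS/DMF lysis for 6 h, absorbance at 570 nm.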

[5] = Immunosuppressive activity in BALB/c mouse splenocytes assessed as inhibition of concanavalin A-induced cell proliferation at 10 uM after 48 hrs by MTT assay; type: functional; details: Splenocyte; in short: as §2
[6] = Immunosuppressive activity in BALB/c mouse splenocytes assessed as inhibition of concanavalin A-induced cell proliferation at 30 uM after 48 hrs by MTT assay; type: functional; details: Splenocyte; in short: as §2

| Structure (SMILES) | cytotoxicity at 48 h, 100 µM [1] [%] | cytotoxicity at 48 h, 30 µM [2] [%] | cytotoxicity at 48 h, 10 µM [3] [%] | inhibition at 100 µM [4] [%] | inhibition at 10 µM [5] [%] | inhibition at 30 µM [6] [%] |
| --- | --- | --- | --- | --- | --- | --- |
| COc1cc(OC)c2c(OC(C)=O)ccnc2c1 | 11.3 | 11.2 | 8.3 | 22.7 | 4.1 | 9.7 |
| COc1cc(OC)c2c(OC(=O)c3ccccc3OC)ccnc2c1 | 47.9 | 17.6 | 10.3 | 85.3 | 11.3 | 35.2 |
| O=c1cc[nH]c2cc(O)cc(O)c12 | 8.6 | 10.9 | 1.8 | 18 | -0.9 | 1.7 |
| COc1cc(OC)c2c(OC(=O)c3cccc(Br)c3)ccnc2c1 | 21 | 1.7 | 1.7 | 91 | 16.9 | 48.8 |
| COC(=O)c1ccc(C(=O)Oc2ccnc3cc(OC)cc(OC)c23)cc1 | 23.6 | 2.2 | 6.6 | 91.4 | 15.7 | 27.8 |
| COc1cc(OC)c2c(O[C@@H]3O[C@H](CO)[C@H](O)[C@H](O)[C@H]3O)ccnc2c1 | 17 | 4.2 | 6.2 | 17.8 | 4.2 | 11.2 |
| COc1cc(OC)c2c(O[C@@H]3OC[C@@H](O)[C@H](O)[C@H]3O)ccnc2c1 | 11.2 | 9.1 | 6.9 | 41 | 10.3 | 14.9 |
| COc1cc(OC)c2c(=O)cc[nH]c2c1 | 7.5 | 7.8 | 6.1 | 12.3 | 0.1 | 3.7 |
| COc1cc(OC)c2c(OC(=O)c3ccccc3)ccnc2c1 | 7.7 | 4.6 | 0 | 35.4 | 6.2 | 13.1 |
| COc1cc(OC)c2c(OC(=O)c3ccc([N+](=O)[O-])cc3)ccnc2c1 | 9.5 | 11.1 | 6 | 64 | 18.4 | 34.1 |
| COc1cc(OC)c2c(OC(=O)c3cc(Cl)cc(Cl)c3)ccnc2c1 | 7.2 | 10.7 | 3.4 | 7.9 | 3.9 | 5.1 |
| COc1cc(OC)c2c(OC(=O)c3cccc(Cl)c3)ccnc2c1 | 12.2 | 9.4 | 3.1 | 90.8 | 20.6 | 42 |
| CCCCC(=O)Oc1ccnc2cc(OC)cc(OC)c12 | 9.4 | 10.5 | 4.5 | 13.9 | 4.1 | 5.3 |
| CCCCCCCC/C=C\CCCCCCCC(=O)Oc1ccnc2cc(OC)cc(OC)c12 | 7.2 | 8.8 | 4.1 | 22.2 | 4.4 | 8.5 |
| COc1cc(OC)c2c(OC(=O)c3ccc(Cl)cc3Cl)ccnc2c1 | 22.7 | 20.8 | 16.5 | 79.2 | 35.3 | 62.3 |
| COc1cc(OC)c2c(OC(=O)c3ccccc3F)ccnc2c1 | 19.5 | 12.8 | 7.7 | 31 | 9.3 | 14.3 |
| COc1cc(OC)c2c(OC(=O)c3ccc(I)cc3)ccnc2c1 | 23.4 | 6.6 | 6 | 91.3 | 26.4 | 47.2 |
| CCCCCCCCC(=O)Oc1ccnc2cc(OC)cc(OC)c12 | 11.6 | 2 | 6.4 | 31.9 | 4.4 | 2 |
| COc1cc(OC)c2c(OC(=O)c3cccc([N+](=O)[O-])c3)ccnc2c1 | 12.2 | 8.1 | 3.3 | 82.8 | 18.8 | 42 |
| COc1cc(OC)c2c(OC(=O)c3ccccc3)cc(C)nc2c1 | 13.7 | -0.2 | -7.6 | 81.5 | 5.7 | 34.8 |
| COc1cc(OC)c2c(OC(=O)c3cc([N+](=O)[O-])cc([N+](=O)[O-])c3)ccnc2c1 | 13.4 | 9.5 | 3.4 | 5.6 | 6.3 | 5.1 |
| Cc1cc(=O)c2c(O)cc(O)cc2[nH]1 | 11.2 | 9.9 | 9.1 | 26.7 | 7.5 | 4.4 |
| COc1cc(OC)c2c(OC(=O)c3ccc(Br)cc3)ccnc2c1 | 20.7 | 7.3 | 8.6 | 48.2 | 9.2 | 17.5 |
| COc1cc(OC)c2c(=O)cc(C)[nH]c2c1 | 23.6 | 14.7 | 6.5 | 57.2 | 15.9 | 35.4 |
| COc1ccc(C(=O)Oc2ccnc3cc(OC)cc(OC)c23)cc1 | 13.4 | 11.3 | 8.2 | 17.7 | 7.8 | 11 |
| COc1cc(OC)c2c(O[C@@H]3O[C@H](CO)[C@@H](O)[C@H](O)[C@H]3O)ccnc2c1 | 9.5 | 9.1 | 7.6 | 20.4 | 3.6 | 6 |
| COc1cc(OC)c2c(OC(=O)c3ccccc3I)cc(C)nc2c1 | 37.6 | 18.2 | -3.4 | 91.5 | 19.9 | 54 |
| COc1cc(OC)c2c(OC(=O)c3ccc(Cl)cc3)ccnc2c1 | 21.9 | 0.3 | 3.4 | 86.3 | 30.1 | 47.4 |
